# From PubChem BioAssay
# Glyco luc inh – N-linked glycosylation inhibition | D54 ERlucT glycosylation luciferase reporter, 24 h; percent of 100 nM tunicamycin response | reporter increase, % at 12.5 µM | hit rate 0.23% among 360,000 | AID 588692;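 active = mean luciferase reporter signal, scaled so untreated is 0 and the glycosylation-blocking control 100, at or above a set limit in every replicate; inconclusive = mean reaches the limit but not every replicate does; inactive = mean below the limit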;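 note: luciferase carries N-glycosylation sites so blocking glycosylation raises the light; 0% = median of neutral control wells and 100% = median of 100 nM tunicamycin wells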
# ALR H2O2 inh – human ALR oxidase inhibition via reduced H2O2. P55789. hit rate 3.8% among 290,000. purified ALR, DTT oxidation, H2O2 HRP-luminol luminescence. inhibition, % (test concentration not listed). AID 485317;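 active = mean replicate inhibition above about 79%, with every replicate also reaching it, limit read from the data; inconclusive = only one of the two criteria met; inactive = mean below limit and not every replicate reaching it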
# Target sequence (P55789 whole entry, looked up): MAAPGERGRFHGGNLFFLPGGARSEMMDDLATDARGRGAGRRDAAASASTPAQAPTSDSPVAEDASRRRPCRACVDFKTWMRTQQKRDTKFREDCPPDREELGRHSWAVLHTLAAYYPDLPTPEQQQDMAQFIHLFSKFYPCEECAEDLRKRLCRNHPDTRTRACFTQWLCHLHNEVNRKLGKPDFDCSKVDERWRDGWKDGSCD
# T cell modulator – modulates CD8 T cell binding to vesicles. 2C CD8+ T cell-vesicle binding, flow cytometry; hits give low values. response (vesicle binding), % at 7 µM. hit rate 0.068% among 330,000;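 active = response, share of CD8 T cells binding vesicles, and their 90th percentile fluorescence all below set limits, cut at about 80% in these data, passing the limit was not always enough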;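 note: values below 100% mean blocked vesicle binding to the CD8+ T cells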
#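 Test system: purified 2C TCR transgenic mouse naive CD8+ T cells. Probe or stimulus: QL9-peptide-loaded Drosophila micro-vesicles bearing Ld, ICAM-1 and B7-1. Incubation: binding step 1.5 h, 37 °C, antibody labelling 20 min, ice. Measured by: flow cytometry of vesicle-bound cells.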
# Active calls of the source: *; i = inactive; ? = inconclusive; . = no result given; ! = repeats disagree. Shown is part of a subset that was picked to be rich in hits.
SMILES,Glyco luc inh,ALR H2O2 inh,T cell modulator
O=S(=O)(CS(=O)(=O)c1ccccc1)c1ccccc1,-2.5,.,.
OC(COCc1ccccc1)CN1CCN(c2ccccc2)CC1 (stereo not given),-0.5,82.2*,390.5
COc1ccc(CSc2nc(C)[nH]c2[N+](=O)[O-])cc1[N+](=O)[O-],-0.4,99.5*,516.2
CCOc1ccc(C(=O)O[C@H]2[C@H](Cc3ccccc3)NS(=O)(=O)[C@H]3C[C@@H]4C=C[C@]23O4)cc1,-1.2,-12.5,211.9
CCC(Oc1ccccc1)C(=O)Nc1nnc(C)s1 (stereo not given),0.4,-10.2,515.0
COC(=O)c1ccc(OCCN2CCCCCC2)cc1,0.6,-32.1,156.2
O=C(c1ccc(NS(=O)(=O)c2ccc3[nH]c(=O)[nH]c3c2)cc1)N1CCN(c2ccccc2O)CC1,2.6,98.2*,244.3
O=C(COC(=O)c1cncc(Br)c1)Nc1ccc(F)c(F)c1F,2.4,.,.
O=S1(=O)CC(N2CCC(Cc3ccccc3)CC2)CN1CCc1ccccc1 (stereo not given),-1.0,.,.
COc1ccc(-n2cnnc2SCCC#N)cc1,0.4,-2.0,368.3
COc1ccc(C(C)(O)c2nc(-c3ccc(S(C)(=O)=O)cc3)cs2)cc1 (stereo not given),-3.9,.,.
CCCCC(CCC(=O)O)(C(=O)OCC)c1csc(Nc2ccccc2)n1 (stereo not given),1.5,95.8*,220.3
N#Cc1cnc(SCCc2ccccc2)nc1N,.,-1.8,301.7
O=C(NC(=S)NC12CC3CC(CC(C3)C1)C2)c1ccc(F)cc1,-2.7,.,338.9
Cc1onc(-c2ccccc2Cl)c1C(=O)OCC(=O)N1CCN(c2ccccc2)CC1,-2.5,.,348.3
Cc1ccc(CCC2C3=C(CCCC3=O)OC3=C2C(=O)CCC3)cc1,-2.9,.,0.0*
O=C(CCS(=O)(=O)c1ccccc1)NC1CCCCC1,-3.7,83.6*,449.7
COc1ccc(CN2CCC(=O)N([C@H](CO)Cc3ccccc3)CC2)cc1OC,1.9,.,842.6
CC1=NN(c2ccccc2)C(=O)C1C(=O)c1ccccc1 (stereo not given),1.0,.,269.1
COC(=O)c1c(N2C(=O)Nc3ccccc3N2O)sc(C)c1C,1.0,6.2,170.9
CCN(CC)c1ccc(/C=N/NC(=O)c2ccoc2C)cc1,-14.5,.,i
CC(=C\c1ccccc1)/C=C1/SC(=O)N(CCCC(=O)Nc2ccc(C(=O)O)cc2)C1=O,-1.0,97.1*,139.7
CCN=C1SC(C(=O)Nc2cc(Cl)cc(Cl)c2)CC(=O)N1CC (stereo not given),4.1,-11.9,603.3
Cc1ccsc1C(=O)N1CCCC(C)(C(=O)NS(=O)(=O)C2CC2)C1 (stereo not given),0.0,.,.
COc1cc(C(=O)Nc2nnc(-c3sccc3C)s2)cc(OC)c1OC,-2.2,-4.7,80.3*
SMILES,Glyco luc inh,ALR H2O2 inh,T cell modulator
NNC(=O)CS(=O)(=O)c1ccc(Cl)cc1,0.6,2.5,143.2
CC(=O)Nc1ccc(C(=O)N2CCCC(c3cc(C(=O)NCc4ccc(F)cc4)no3)C2)cc1 (stereo not given),-0.7,.,.
OC[C@H]1O[C@@H](c2nc(-c3ccccc3Br)no2)[C@H](O)[C@@H](O)[C@H]1O,0.3,.,.
Cc1occc1-c1n[nH]c(=S)n1C,3.1,1.9,220.6
CN(Cc1ccc2c(c1)OCO2)C(=O)c1cc(-c2ccccc2)c(N2CCOCC2)s1,-1.5,-0.4,349.8
CCOC(=O)C1=CCN(S(=O)(=O)c2ccc(C)cc2)C1c1cccc2ccccc12 (stereo not given),-3.1,.,.
COCOc1ccc(C=O)cc1OCOC,3.0,-3.7,213.5
S=C(NCc1ccco1)N/N=C/c1cccnc1,1.0,.,309.1
Cc1ccc(N2C(=O)CSC2c2cccnc2)c(Cl)c1 (stereo not given),6.4,.,213.9
OCCCNCc1ccc(N(c2ccccc2)c2ccccc2)cc1,-2.4,99.2*,322.0
CC(C)(C)[C@H]1COC(=O)CCCC/C=C\C[C@H](CC(=O)NCCO)C(=O)N1,5.0,-4.5,196.6
COc1cc(/C=N/n2c(-c3n[nH]c4c3CCC4)n[nH]c2=S)ccc1O,3.0,99.4*,284.3
O=C(CNC(=O)c1ccccc1)NCC(=O)OCC(=O)c1ccc([N+](=O)[O-])cc1,0.5,97.1*,464.4
COc1ccc(Br)cc1CN1CCN(S(=O)(=O)Cc2ccccc2)CC1,-1.6,-6.0,302.6
C[C@H](O)[C@@H]1C(=O)N2CCc3ccc(N4CCN(C)CC4)cc3[C@@H]2C[C@@H]1N(C)C(=O)c1ccc(C#N)cc1,3.1,.,.
CCC/C(O)=C1\C(=O)CC(C)(C)CC1=NCCO,0.9,-5.0,145.1
COc1cccc(N(CC(=O)N2CCCCCC2)S(C)(=O)=O)c1,0.1,-1.8,354.0
COc1cc(N=Cc2c(CO)cnc(C)c2O)cc(OC)c1OC,0.6,99.2*,295.6
CCCCOP(=O)(c1ccc(N(C)C)cc1)C(O)c1ccc(C(C)C)cc1 (stereo not given),2.0,6.0,130.2
O=Cc1cn(CC(=O)Nc2ccc3c(c2)OCO3)c2ccccc12,-4.0,-14.0,246.1
CC1(c2ccccc2)NC(=S)N2C1NC(=S)N2c1ccccc1 (stereo not given),1.6,3.5,0.0
C=CCNC(=O)/C(C#N)=C\c1cc(Cl)c(OCC)c(OC)c1,3.2,98.2*,315.4
CCCCc1cc(=O)oc2c(CN3CCN(C)CC3)c(O)ccc12,-4.3,1.1,378.3
Clc1ccc(CSc2snnc2-c2ccccc2)cc1,-3.8,-7.7,321.6
COc1ccc(S(=O)(=O)Nc2cc(Cl)ccc2-n2cncn2)cc1,-0.9,.,774.8
SMILES,Glyco luc inh,ALR H2O2 inh,T cell modulator
NC1=NC[C@H](Cc2ccc(O)cc2)N1CCCCC1CCCCC1,5.2,76.5*,431.6
Cc1[nH]nc2c1C(=O)CCC2,-6.4,99.5*,246.8
Cc1nc(NC(=O)CSc2nc(N)cc(N)n2)sc1C,3.1,94.2*,425.5
O=C(COC(=O)COc1ccccc1)Nc1ncc([N+](=O)[O-])s1,1.0,95.8*,192.2
O=C(c1ccccc1)N1CCC(=O)N1c1ccccc1,1.2,-6.3,231.9
Cc1ccc(CN(C)C(=O)CCc2nc3sc4c(c3c(=O)[nH]2)CCCC4)o1,1.5,98.2*,168.0
O=C(Cc1ccc(F)cc1)N[C@@H]1c2ccccc2CC[C@@H]1OCc1ccccc1,-2.7,.,.
Cc1c(NC(=S)/C=C2\N(C)c3ccccc3C2(C)C)c(=O)n(-c2ccccc2)n1C,-1.4,95.4*,584.2
Cc1ccc(N(C(=O)CNC(=O)c2ccco2)C(C(=O)NC2CCCCC2)c2cccnc2)cc1F (stereo not given),0.3,.,252.1
Cc1ccc(SC(CC(=O)c2ccc(C)cc2)C(=O)O)cc1 (stereo not given),-0.2,99.1*,416.0
FC(F)(F)c1ccc(Cl)c(-n2c(-c3cc(C4CC4)[nH]n3)n[nH]c2=S)c1,-1.1,77.8*,165.9
O=C(CNC(=S)N(CCCN1CCOCC1)Cc1cccs1)NC1CCCC1,-1.0,-18.6,212.6
CSc1ccc(/C=C2/C(=N)N3N=C(CC(=O)N4CCCC4)SC3=NC2=O)cc1,-0.4,11.7,283.0
Oc1c(Br)cc(/C=N/Nc2ccc(Cl)nn2)cc1Br,-2.2,.,102.3
CN(C)c1cc(-c2cccc(C(F)(F)F)c2)oc(=O)c1Cl,-0.8,-0.3,344.9
